Key:
[1] = system: panel of 50 unrelated proteins; assay: Off-target panel
human neutrophils = assay: Human NET assay; assay type: cell-based; details: S. aureus, 5 bacteria per neutrophil, versus vehicle
Outline: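 S. aureus was grown 20 h shaking in LB at 37 °C, washed in ice-cold PBS and added at 5× MOI for 3 h at 37 °C. Cells were fixed in 2% PFA and stained with Hoechst 33342. Confocal imaging was used, with algorithmic classification as lobulated, delobulated or diffused NETs, from 60 fields across 3 wells per treatment.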

PAD4 = PAD4 (Homo sapiens, UniProt Q9UM07); assay: PAD4 FP binding assay; details: 10 nM GSK215, mean of replicates
[2] = system: histone deacetylases 1–11; assay: Histone deacetylase selectivity; assay type: biochemical; details: for inhibition of histone deacetylases 1–11: at 100 µM; for Activation of HDACs: up to 100 µM
mouse neutrophils = assay: Mouse NET assay; assay type: cell-based; details: 10 µM pre-treatment, ionomycin
Outline: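 Mouse peripheral blood neutrophils were isolated by density centrifugation plus hypotonic lysis (>90% pure). They were settled 15 min on uncoated glass-bottom wells in RPMI/10 mM HEPES at 37 °C, given compound or vehicle for 20 min, then stimulated with 4 µM ionomycin for 2 h at 37 °C. Cells were fixed in 2% PFA overnight at 4 °C, permeabilised, blocked, and stained with anti-citrullinated H3 (0.3 µg/mL, overnight 4 °C), a fluorescent secondary and Hoechst 33342. Fluorescence microscopy was used for blinded scoring of H3Cit+ cells and spread NETs by nuclear morphology.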

PAD4, sequence (Q9UM07 whole entry): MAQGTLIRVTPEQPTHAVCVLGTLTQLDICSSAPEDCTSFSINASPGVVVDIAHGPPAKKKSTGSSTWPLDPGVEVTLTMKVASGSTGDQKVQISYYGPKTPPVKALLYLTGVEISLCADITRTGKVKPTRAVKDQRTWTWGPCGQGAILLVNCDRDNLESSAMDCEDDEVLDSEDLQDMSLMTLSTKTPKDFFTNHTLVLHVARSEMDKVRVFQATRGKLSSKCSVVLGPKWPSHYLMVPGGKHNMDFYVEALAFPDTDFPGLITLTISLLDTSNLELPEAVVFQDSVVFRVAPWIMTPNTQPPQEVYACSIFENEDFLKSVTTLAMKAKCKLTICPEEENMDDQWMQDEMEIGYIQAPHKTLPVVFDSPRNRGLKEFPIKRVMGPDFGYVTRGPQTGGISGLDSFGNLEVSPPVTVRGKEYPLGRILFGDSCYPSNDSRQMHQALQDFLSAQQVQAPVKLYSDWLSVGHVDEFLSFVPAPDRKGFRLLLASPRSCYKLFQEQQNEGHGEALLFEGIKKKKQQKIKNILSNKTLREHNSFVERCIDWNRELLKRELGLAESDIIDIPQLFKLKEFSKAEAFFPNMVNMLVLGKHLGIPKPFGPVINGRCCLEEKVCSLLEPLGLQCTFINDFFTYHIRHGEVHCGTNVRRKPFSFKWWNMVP

| Compound | Off-target activity against a panel of 50 unrelated proteins [1] | Diffused NETs (human neutrophils) | IC50 (PAD4; PAD4 FP Binding Assay IC50, 0 mM Ca, 0 mM Ca) | IC50 (PAD4; PAD4 FP Binding Assay IC50, 2 mM Ca, 2 mM Ca) | inhibition of histone deacetylases 1–11 [2] | Activation of HDACs [2] | Histone H3 citrullination (mouse neutrophils) | NET formation (mouse neutrophils) |
| --- | --- | --- | --- | --- | --- | --- | --- | --- |
| CCn1c(-c2nc3cc(C(=O)N4CCC[C@@H](N)C4)cc(OC)c3n2C)cc2cccnc21 [GSK199, (R)-(3-Aminopiperidin-1-yl)(2-(1-ethyl-1H-pyrrolo[2,3-b]pyridin-2-yl)-7-methoxy-1-methyl-1H-benzo[d]imidazol-5-yl)methanone] | negligible off-target activity | less marked inhibition | 0.2 µM | 1 µM | < 50% | partial activation of HDACs 1 and 8 at high concentrations | produced the same effect | produced the same effect |
| COc1cc(C(=O)N2CC[C@@H](O)[C@@H](N)C2)cc2nc(-c3cc4ccccc4n3CC3CC3)n(C)c12 [GSK484, ((3S,4R)-3-Amino-4-hydroxypiperidin-1-yl)(2-(1-(cyclopropylmethyl)-1H-indol-2-yl)-7-methoxy-1-methyl-1H-benzo[d]imidazol-5-yl)methanone] | negligible off-target activity | clear, statistically-significant reduction | – | – | < 50% | no activation across HDACs 1–11 | dramatically diminished | dramatically diminished |
| CCn1c(-c2nc3ccc(C(=O)N4CCCC(N)C4)cc3n2C)cc2ccccc21 (centres unmarked) [GSK106, (3-Aminopiperidin-1-yl)(2-(1-ethyl-1H–indol-2-yl)-1-methyl-1H-benzo[d]imidazol-6-yl)methanone] | – | ineffective | – | – | – | – | ineffective | ineffective |

From paper PMC4397581 (Nature chemical biology, 2015)
